Test results: ChEMBL document CHEMBL1138270, “Antimycobacterial activities of novel 1-(cyclopropyl/tert-butyl/4-fluorophenyl)-1,4-dihydro- 6-nitro-4-oxo-7-(substituted secondary amino)-1,8-naphthyridine-3-carboxylic acid” (J Med Chem, 2007)
pIC50: −log10 of the molar value. Values after ≈ are worked out from the molar mass of the structure shown.

Columns and labels:
[1] = tested on: Mycobacterium tuberculosis; experiment: Antimycobacterial activity against Mycobacterium tuberculosis H37Rv by agar dilution method; assay type: functional
How it was run: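 MIC was determined by agar dilution, in duplicate.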

[2] = tested on: Vero; experiment: Cytotoxicity against Vero cells after 72 hrs by MTT assay; assay type: cell-based; settings: Chlorocebus sabaeus
How it was run: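 Vero cells were exposed to serially diluted compound up to 62.5 µg/mL for 72 h. Viability was read by cellular conversion of MTT to formazan (CellTiter 96 non-radioactive proliferation assay), and IC50 was derived.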

[3] = Inhibition of Mycobacterium smegmatis DNA gyrase supercoiling activity; parameters: species or system Mycolicibacterium smegmatis
How it was run: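 Gyrase purified from M. smegmatis was preincubated with compound in DMSO (5% DMSO in reaction). 400 ng relaxed pUC18 was added in 35 mM Tris-HCl pH 7.5, 5 mM MgCl2, 25 mM K-glutamate, 2 mM spermidine, 2 mM ATP, BSA, tRNA and 5% glycerol, 1 h at 37 °C. Samples were heat-inactivated, run on 1% agarose in TAE, and ethidium-stained; IC50 was derived.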

[4] = tested on: Mycolicibacterium smegmatis; experiment: Antimicrobial activity against Mycobacterium smegmatis by agar dilution method; assay type: functional
How it was run: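 Agar dilution against M. smegmatis ATCC 14468; MIC determined in duplicate.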

[5] = tested on: Mus musculus; experiment: Phototoxicity in Swiss Albino mouse assessed as ear erythema at 140 mg/kg, po after 4 hrs of irradiation; assay type: organism-based; parameters: dose 140 mg/kg, route oral; settings: in vivo
[6] = tested on: Mus musculus; experiment: Phototoxicity in Swiss Albino mouse assessed as ear thickness at 140 mg/kg, po after 4 hrs of irradiation; assay type: organism-based; parameters: dose 140 mg/kg, route oral; settings: in vivo
How it was run: (§1)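 Female Swiss albino mice (~2 months, 20-25 g) were fasted ≥18 h and given 140 mg/kg orally by gavage; controls received 0.5% Na-CMC vehicle at 10 mL/kg. UVA started right after dosing, 4 h (~18 J/cm2). Ear thickness was measured before dosing and at 4, ~24, 48, 72 and 96 h, reported as mean of left and right ears ± SEM.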

[7] = tested on: Mus musculus; experiment: Phototoxicity in UV light irradiated Swiss Albino mouse assessed ear erythema at 140 mg/kg, po; assay type: organism-based; parameters: dose 140 mg/kg, route oral; settings: in vivo
[8] = tested on: Mus musculus; experiment: Phototoxicity in Swiss Albino mouse assessed as ear thickness at 140 mg/kg, po after 48 hrs of irradiation; assay type: organism-based; parameters: dose 140 mg/kg, route oral; settings: in vivo; how it was run: as §1
[9] = tested on: Mus musculus; experiment: Phototoxicity in Swiss Albino mouse assessed as ear thickness at 140 mg/kg, po after 72 hrs of irradiation; assay type: organism-based; parameters: dose 140 mg/kg, route oral; settings: in vivo; how it was run: as §1
[10] = tested on: Mus musculus; experiment: Phototoxicity in Swiss Albino mouse assessed as ear thickness at 140 mg/kg, po after 24 hrs of irradiation; assay type: organism-based; parameters: dose 140 mg/kg, route oral; settings: in vivo; how it was run: as §1
[11] = tested on: Mus musculus; experiment: Phototoxicity in Swiss Albino mouse assessed as ear erythema at 140 mg/kg, po after 72 hrs of irradiation; assay type: organism-based; parameters: dose 140 mg/kg, route oral; settings: in vivo
[12] = tested on: Mus musculus; experiment: Phototoxicity in Swiss Albino mouse assessed as ear erythema at 140 mg/kg, po after 24 hrs of irradiation; assay type: organism-based; parameters: dose 140 mg/kg, route oral; settings: in vivo
[13] = tested on: Mus musculus; experiment: Phototoxicity in Swiss Albino mouse assessed as ear erythema at 140 mg/kg, po after 96 hrs of irradiation; assay type: organism-based; parameters: dose 140 mg/kg, route oral; settings: in vivo
[14] = tested on: Mus musculus; experiment: Phototoxicity in UV light irradiated Swiss Albino mouse assessed as ear thickness at 140 mg/kg, po; assay type: organism-based; parameters: dose 140 mg/kg, route oral; settings: in vivo; how it was run: as §1
[15] = tested on: Mus musculus; experiment: Phototoxicity in Swiss Albino mouse assessed as ear thickness at 140 mg/kg, po after 96 hrs of irradiation; assay type: organism-based; parameters: dose 140 mg/kg, route oral; settings: in vivo; how it was run: as §1

| Structure (SMILES) | MIC [1] [µM] | pIC50 [2] | MIC [4] [µM] | other results |
| --- | --- | --- | --- | --- |
| CN1CCN(c2nc3c(cc2[N+](=O)[O-])c(=O)c(C(=O)O)cn3-c2ccc(F)cc2)CC1c1ccccc1 (stereo not given) | 0.77 (≈ 0.388 µg/mL) | 3.91 | 3.09 (≈ 1.56 µg/mL) | pIC50 [3]: 4.00 |
| CN1CCN(c2nc3c(cc2[N+](=O)[O-])c(=O)c(C(=O)O)cn3C2CC2)CC1c1ccccc1 (stereo not given) | 6.96 (≈ 3.13 µg/mL) | 3.86 | 27.8 (≈ 12.5 µg/mL) | – |
| O=C(O)c1cn(C2CC2)c2nc(N3CCC(n4c(=O)[nH]c5cc(Cl)ccc54)CC3)c([N+](=O)[O-])cc2c1=O | 2.97 (≈ 1.56 µg/mL) | 4.26 | 23.8 (≈ 12.5 µg/mL) | – |
| O=C(O)c1cn(-c2ccc(F)cc2)c2nc(N3CCN(C(c4ccccc4)c4ccc(Cl)cc4)CC3)c([N+](=O)[O-])cc2c1=O (stereo not given) | 1.27 (≈ 0.78 µg/mL) | 3.99 | 5.09 (≈ 3.13 µg/mL) | – |
| CC(C)(C)n1cc(C(=O)O)c(=O)c2cc([N+](=O)[O-])c(N3CCN(Cc4ccc5c(c4)OCO5)CC3)nc21 | 1.53 (≈ 0.78 µg/mL) | < 3.91 | 6.14 (≈ 3.13 µg/mL) | – |
| O=C(O)c1cn(-c2ccc(F)cc2)c2nc(N3CCC(N4CCCCC4)CC3)c([N+](=O)[O-])cc2c1=O | 3.15 (≈ 1.56 µg/mL) | < 3.90 | 25.2 (≈ 12.5 µg/mL) | – |
| CC(C)(C)NC(=O)C1c2ccccc2CCN1c1nc2c(cc1[N+](=O)[O-])c(=O)c(C(=O)O)cn2C1CC1 (stereo not given) | 3.09 (≈ 1.56 µg/mL) | 3.91 | 24.7 (≈ 12.5 µg/mL) | – |
| CC(C)(C)n1cc(C(=O)O)c(=O)c2cc([N+](=O)[O-])c(N3CCN(C(=O)c4ccco4)CC3)nc21 | 3.32 (≈ 1.56 µg/mL) | 3.88 | 6.67 (≈ 3.13 µg/mL) | – |
| O=C(O)c1cn(C2CC2)c2nc(N3CCN(Cc4ccc5c(c4)OCO5)CC3)c([N+](=O)[O-])cc2c1=O | 3.16 (≈ 1.56 µg/mL) | 3.90 | 25.3 (≈ 12.5 µg/mL) | – |
| O=C(O)c1cn(-c2ccc(F)cc2)c2nc(N3CCC4(CC3)OCCO4)c([N+](=O)[O-])cc2c1=O | 6.65 (≈ 3.13 µg/mL) | 3.88 | 26.6 (≈ 12.5 µg/mL) | – |
| CC(C)(C)n1cc(C(=O)O)c(=O)c2cc([N+](=O)[O-])c(N3CCC4(CC3)OCCO4)nc21 | 0.9 (≈ 0.389 µg/mL) | 3.84 | 3.61 (≈ 1.56 µg/mL) | pIC50 [3]: 4.03 |
| CCN(CC)C(=O)C1CCCN(c2nc3c(cc2[N+](=O)[O-])c(=O)c(C(=O)O)cn3C2CC2)C1 (stereo not given) | 3.41 (≈ 1.56 µg/mL) | < 3.86 | 109 (≈ 50 µg/mL) | – |
| O=C(O)c1cn(C2CC2)c2nc(N3CCN(C(c4ccccc4)c4ccc(Cl)cc4)CC3)c([N+](=O)[O-])cc2c1=O (stereo not given) | 5.59 (≈ 3.13 µg/mL) | 3.95 | 22.3 (≈ 12.5 µg/mL) | – |
| O=C(O)c1cn(C2CC2)c2nc(N3CCSCC3)c([N+](=O)[O-])cc2c1=O | 8.32 (≈ 3.13 µg/mL) | 3.78 | 33.2 (≈ 12.5 µg/mL) | – |
| O=C(O)c1cn2c(n1)CN(c1nc3c(cc1[N+](=O)[O-])c(=O)c(C(=O)O)cn3C1CC1)CC2 | 3.54 (≈ 1.56 µg/mL) | 3.85 | 28.4 (≈ 12.5 µg/mL) | – |
| CC(C)(C)n1cc(C(=O)O)c(=O)c2cc([N+](=O)[O-])c(N3CCN(C(=O)C4COc5ccccc5O4)CC3)nc21 (stereo not given) | 1.45 (≈ 0.779 µg/mL) | 3.93 | 5.82 (≈ 3.13 µg/mL) | – |
| CN1CCN(c2nc3c(cc2[N+](=O)[O-])c(=O)c(C(=O)O)cn3C(C)(C)C)CC1c1ccccc1 (stereo not given) | 0.84 (≈ 0.391 µg/mL) | < 3.87 | 13.4 (≈ 6.25 µg/mL) | – |
| CCN(CC)C(=O)C1CCCN(c2nc3c(cc2[N+](=O)[O-])c(=O)c(C(=O)O)cn3C(C)(C)C)C1 (stereo not given) | 3.29 (≈ 1.56 µg/mL) | < 3.88 | 106 (≈ 50 µg/mL) | – |
| COc1ccc(CC2C3=C(CCCC3)CCN2c2nc3c(cc2[N+](=O)[O-])c(=O)c(C(=O)O)cn3C2CC2)cc1 (stereo not given) | 5.89 (≈ 3.13 µg/mL) | 3.93 | 1.47 (≈ 0.78 µg/mL) | Activity [5]: Non-toxic; Activity [6]: 0.34 mm; Activity [7]: Non-toxic; Activity [8]: 0.38 mm; Activity [9]: 0.36 mm; Activity [10]: 0.34 mm; Activity [11]: Non-toxic; Activity [12]: Non-toxic; Activity [13]: Non-toxic; pIC50 [3]: 4.25; Activity [14]: 0.33 mm; Activity [15]: 0.33 mm |
| O=C(O)c1cn(C2CC2)c2nc(N3CCC4(CC3)OCCO4)c([N+](=O)[O-])cc2c1=O | 7.52 (≈ 3.13 µg/mL) | 3.82 | 30 (≈ 12.5 µg/mL) | – |
| O=C(O)c1cn(-c2ccc(F)cc2)c2nc(N3CCN(C(=O)C4COc5ccccc5O4)CC3)c([N+](=O)[O-])cc2c1=O (stereo not given) | 10.9 (≈ 6.25 µg/mL) | < 4.27 | 21.7 (≈ 12.5 µg/mL) | – |
| O=C(O)c1cn(C2CC2)c2nc(N3CCC(O)(c4ccc(Cl)cc4)CC3)c([N+](=O)[O-])cc2c1=O | 6.46 (≈ 3.13 µg/mL) | 4.19 | 25.8 (≈ 12.5 µg/mL) | – |
